What was measured:
[1] = molecular target: T1, Adrenergic receptor alpha-1 (Rattus norvegicus, UniProt P15823+P23944+P43140); test: In vitro antagonistic activity against the contraction induced by phenylephrine through alpha-1 receptor in rat thoracic aortic strips; assay type: functional
T1 sequence (P15823 whole entry): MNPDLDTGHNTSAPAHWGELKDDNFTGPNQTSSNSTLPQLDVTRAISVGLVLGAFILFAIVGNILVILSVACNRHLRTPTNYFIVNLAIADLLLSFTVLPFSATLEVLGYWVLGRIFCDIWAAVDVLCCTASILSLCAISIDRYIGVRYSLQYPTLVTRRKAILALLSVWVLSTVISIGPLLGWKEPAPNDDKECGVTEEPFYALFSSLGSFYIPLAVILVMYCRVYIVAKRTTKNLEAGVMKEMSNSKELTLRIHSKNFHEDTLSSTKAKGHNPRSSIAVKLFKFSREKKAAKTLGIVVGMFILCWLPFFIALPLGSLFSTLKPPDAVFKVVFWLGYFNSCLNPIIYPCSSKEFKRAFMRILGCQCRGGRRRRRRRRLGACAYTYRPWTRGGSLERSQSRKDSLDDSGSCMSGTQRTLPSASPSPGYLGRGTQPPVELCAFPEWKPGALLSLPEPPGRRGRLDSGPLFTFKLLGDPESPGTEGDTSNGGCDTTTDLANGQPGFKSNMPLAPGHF
T1 sequence (P23944 whole entry): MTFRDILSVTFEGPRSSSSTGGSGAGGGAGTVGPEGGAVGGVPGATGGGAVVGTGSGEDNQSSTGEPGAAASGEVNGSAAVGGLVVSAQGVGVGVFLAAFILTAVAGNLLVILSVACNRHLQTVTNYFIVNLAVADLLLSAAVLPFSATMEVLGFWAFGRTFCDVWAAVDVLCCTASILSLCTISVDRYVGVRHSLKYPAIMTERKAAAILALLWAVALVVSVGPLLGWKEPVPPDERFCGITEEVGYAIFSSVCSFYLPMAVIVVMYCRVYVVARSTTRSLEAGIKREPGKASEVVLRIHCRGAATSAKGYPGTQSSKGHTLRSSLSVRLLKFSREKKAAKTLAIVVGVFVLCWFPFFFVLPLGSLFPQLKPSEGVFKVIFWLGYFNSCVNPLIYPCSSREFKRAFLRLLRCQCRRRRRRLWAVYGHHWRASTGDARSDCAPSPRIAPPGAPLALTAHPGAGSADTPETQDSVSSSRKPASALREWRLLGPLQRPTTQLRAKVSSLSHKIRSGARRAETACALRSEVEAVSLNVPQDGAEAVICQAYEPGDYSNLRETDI
T1 sequence (P43140 whole entry): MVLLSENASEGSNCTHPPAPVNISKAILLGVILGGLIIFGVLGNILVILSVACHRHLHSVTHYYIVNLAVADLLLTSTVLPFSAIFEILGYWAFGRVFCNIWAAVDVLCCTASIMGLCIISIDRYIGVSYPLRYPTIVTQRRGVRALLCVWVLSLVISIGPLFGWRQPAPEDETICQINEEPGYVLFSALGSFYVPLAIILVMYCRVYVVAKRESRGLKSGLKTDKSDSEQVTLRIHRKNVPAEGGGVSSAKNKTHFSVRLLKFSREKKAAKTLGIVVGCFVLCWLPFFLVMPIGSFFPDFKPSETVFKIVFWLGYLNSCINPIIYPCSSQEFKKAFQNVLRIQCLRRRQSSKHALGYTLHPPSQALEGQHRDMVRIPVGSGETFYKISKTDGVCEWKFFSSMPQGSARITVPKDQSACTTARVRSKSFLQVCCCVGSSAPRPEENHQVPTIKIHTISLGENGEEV
Summary of the method: (§1)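 Rat thoracic aortic strips, isometric tension; equilibrated 120 min, primed with 60 mM KCl. Cumulative phenylephrine (0.01-10 μM) curve, wash, 1 h later second cumulative curve with test drug present. pA2 from the concentration-response curves where blockade is competitive (otherwise noncompetitive); single determination.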

[2] = molecular target: Serotonin 2 (5-HT2) receptor (Rattus norvegicus, UniProt P30994+P08909+P14842); test: In vitro antagonistic activity tested against the contraction induced by 5-HT through 5-hydroxytryptamine 2 receptor in rat thoracic aortic strips; assay type: functional
[3] = molecular target: T2, Serotonin 2 (5-HT2) receptor (Rattus norvegicus) (UniProt P30994+P08909+P14842); test: In vivo inhibitory activity of 10 mg/kg compound in rats against elevation of BP caused by 5-HT (300 ug/kg, iv) through 5-hydroxytryptamine 2 receptor 1 hr after oral administration; assay type: functional, organism-based; design: dose 10 mg/kg
Summary of the method: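 Male SD rats anesthetized with urethane (1 g/kg ip) plus alpha-chloralose (80 mg/kg ip). Carotid arterial catheter to a pressure transducer, venous catheter for injection. After oral drug or vehicle, 5-HT 300 μg/kg iv. The pressor phase following the brief hypotensive phase was measured and expressed as % inhibition, mean ± SEM.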

[4] = molecular target: T3, Adrenergic receptor alpha-1 (Rattus norvegicus) (UniProt P15823+P23944+P43140); test: In vivo inhibitory activity in rats against elevation of blood pressure caused by phenylephrine (30 ug/kg, iv) through alpha-1 receptor after 1 hr of oral administration at the dose of 10 mg/kg; assay type: functional, organism-based; design: dose 10 mg/kg
Summary of the method: (§2)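 Male SD rats under urethane (1 g/kg ip) and alpha-chloralose (80 mg/kg ip). Blood pressure recorded via carotid catheter and transducer, iv dosing via venous catheter. After oral drug or vehicle, phenylephrine 30 μg/kg iv. The pressor rise was expressed as % inhibition, mean ± SEM.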

[5] = molecular target: T1, Adrenergic receptor alpha-1; test: In vitro antagonistic activity tested against the contraction induced by phenylephrine through Alpha-1 adrenergic receptor in rat thoracic aortic strips; assay type: functional; summary of the method: as §1
[6] = molecular target: T3, Adrenergic receptor alpha-1 (Rattus norvegicus); test: In vivo inhibitory activity in rats against elevation of blood pressure caused by phenylephrine (30 ug/kg, iv) through Alpha-1 adrenergic receptor, after 1 hr oral administration at dose of 10 mg/kg; assay type: functional, organism-based; design: dose 10 mg/kg; summary of the method: as §2
[7] = molecular target: T3, Adrenergic receptor alpha-1 (Rattus norvegicus); test: In vitro antagonistic activity against the contraction induced by phenylephrine through Alpha-1 adrenergic receptor in rat thoracic aortic strips; NC = non-competitive inhibition; assay type: functional; summary of the method: as §1
[8] = molecular target: T2, Serotonin 2 (5-HT2) receptor (Rattus norvegicus); test: In vitro antagonistic activity against the contraction induced by 5-HT through 5-hydroxytryptamine 2 receptor in rat thoracic aortic strips; NC=non competitive antagonism; assay type: functional; conditions: filed as antagonist
Summary of the method: as §1, with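 “5-HT (0.1-100” for “phenylephrine (0.01-10”, “cumulative 5-HT” for “cumulative”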

T2 sequence (P08909 whole entry, looked up): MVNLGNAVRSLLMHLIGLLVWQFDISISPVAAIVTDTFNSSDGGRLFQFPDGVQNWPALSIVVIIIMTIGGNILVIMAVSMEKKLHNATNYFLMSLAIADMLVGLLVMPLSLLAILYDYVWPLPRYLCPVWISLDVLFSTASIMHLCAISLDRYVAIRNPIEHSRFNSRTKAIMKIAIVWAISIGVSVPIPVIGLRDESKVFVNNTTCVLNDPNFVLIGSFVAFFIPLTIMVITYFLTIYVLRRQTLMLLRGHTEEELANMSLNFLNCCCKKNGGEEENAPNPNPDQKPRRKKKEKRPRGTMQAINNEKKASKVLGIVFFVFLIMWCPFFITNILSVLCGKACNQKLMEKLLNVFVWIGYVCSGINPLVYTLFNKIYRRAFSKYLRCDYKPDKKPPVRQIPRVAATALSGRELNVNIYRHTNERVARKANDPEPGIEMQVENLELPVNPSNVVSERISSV
T2 sequence (P14842 whole entry, looked up): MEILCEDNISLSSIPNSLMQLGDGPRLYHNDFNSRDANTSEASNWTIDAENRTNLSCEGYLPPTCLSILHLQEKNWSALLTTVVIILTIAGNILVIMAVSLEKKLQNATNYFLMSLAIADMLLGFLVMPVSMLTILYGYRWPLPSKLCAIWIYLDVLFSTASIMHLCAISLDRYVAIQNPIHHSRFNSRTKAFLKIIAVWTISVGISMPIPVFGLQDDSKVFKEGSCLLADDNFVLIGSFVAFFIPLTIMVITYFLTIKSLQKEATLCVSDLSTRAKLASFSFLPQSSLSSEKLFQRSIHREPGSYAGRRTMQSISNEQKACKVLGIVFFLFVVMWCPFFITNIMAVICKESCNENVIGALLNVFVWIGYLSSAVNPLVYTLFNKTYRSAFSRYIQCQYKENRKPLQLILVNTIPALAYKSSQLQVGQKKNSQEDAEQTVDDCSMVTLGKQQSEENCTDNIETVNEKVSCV
T2 sequence (P30994 whole entry, looked up): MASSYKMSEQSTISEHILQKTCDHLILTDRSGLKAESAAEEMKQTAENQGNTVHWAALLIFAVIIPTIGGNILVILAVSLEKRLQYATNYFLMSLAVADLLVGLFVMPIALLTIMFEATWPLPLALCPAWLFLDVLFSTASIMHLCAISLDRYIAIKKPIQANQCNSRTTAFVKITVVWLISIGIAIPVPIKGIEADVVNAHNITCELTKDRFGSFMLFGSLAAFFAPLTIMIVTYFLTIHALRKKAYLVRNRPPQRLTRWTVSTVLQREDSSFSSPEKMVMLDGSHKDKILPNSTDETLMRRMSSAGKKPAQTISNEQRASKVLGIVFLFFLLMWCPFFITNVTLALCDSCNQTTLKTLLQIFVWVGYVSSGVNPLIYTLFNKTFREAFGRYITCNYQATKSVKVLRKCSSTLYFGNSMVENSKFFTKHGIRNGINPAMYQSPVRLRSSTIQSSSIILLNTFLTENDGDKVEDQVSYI

Compound | pA2 [1] | pA2 [2] | inhibition [3] | inhibition [4] | pA2 [5] | inhibition [6] | pA2 [7] | pA2 [8]
O=c1n(CCN2CCC(=C(c3ccc(F)cc3)c3ccc(F)cc3)CC2)nc2n1CCC2 | 6.9 | 7.1 | 74% | 6% | – | – | – | –
O=C(c1ccc(F)cc1)C1CCN(CCn2c(=O)nc3n(c2=O)CCC3)CC1 | – | 7.3 | 67% | – | 7.1 | 23% | – | –
O=c1n(CCN2CCC(=C(c3ccc(F)cc3)c3ccc(F)cc3)CC2)nc2n1CCSC2 | – | 7.8 | 67% | – | 7.5 | 4% | – | –
O=c1n(CCN2CCC(=C(c3ccc(F)cc3)c3ccc(F)cc3)CC2)nc2n1CCOC2 | – | 7.2 | 60% | – | 6.6 | 10% | – | –
O=c1n(CCN2CCC(=C(c3ccc(F)cc3)c3ccc(F)cc3)CC2)nc2n1CCCCC2 | 7 | 8.5 | 90% | 3% | – | – | – | –
O=C(c1ccc(F)cc1)C1CCN(CCn2nc3n(c2=O)CCOC3)CC1 | – | 7.4 | 62% | – | 6.3 | 36% | – | –
O=c1nc2sccn2c(=O)n1CCN1CCC(=C(c2ccc(F)cc2)c2ccc(F)cc2)CC1 | – | 7.1 | 93% | – | < 6 | 20% | – | –
O=C(c1ccc(F)cc1)C1CCN(CCn2nc3n(c2=O)CCCC3)CC1c1ccc(F)cc1 (configuration not stated) | – | 6.8 | 90% | – | 6.8 | 15% | – | –
N#CC(=C1CCN(CCn2nc3n(c2=O)CCCC3)CC1)c1ccc(F)cc1 | – | 6.7 | 32% | – | 6.3 | 2% | – | –
O=C(c1ccc(F)cc1)C1CCN(CCn2nc3n(c2=O)CCC3)CC1 | – | 6.8 | 65% | – | 6.4 | 36% | – | –
O=C(c1ccc(F)cc1)C1CCN(CCn2c(=O)nc3sccn3c2=O)CC1 | – | 7.9 | 79% | – | – | 50% | Non-competitive inhibition | –
O=C(c1ccc(F)cc1)C1CCN(CCn2nc3n(c2=O)CCCC3)CC1 | – | 7.4 | 91% | – | < 6 | 32% | – | –
O=C(c1ccc(F)cc1)C1CCN(CCCn2c(=O)nc3n(c2=O)CCCC3)CC1 | – | 6.5 | 78% | – | 7.3 | 53% | – | –
O=C(c1ccc(F)cc1)C1(O)CCN(CCn2nc3n(c2=O)CCCC3)CC1 | – | 6.8 | 85% | – | 7 | 15% | – | –
O=C(c1ccc(F)cc1)C1(O)CCN(CCCn2nc3n(c2=O)CCCCC3)CC1 | – | 7.3 | 72% | – | 7.6 | – | – | –
O=C(c1ccc(F)cc1)C1CCN(CCn2c(=O)nc3ccccn3c2=O)CC1 | – | 8.1 | – | – | 7.5 | – | – | –
O=C(c1ccc(F)cc1)C1(O)CCN(CCn2c(=O)nc3n(c2=O)CCCC3)CC1 | – | 6.7 | 83% | – | 7.2 | 20% | – | –
O=C(c1ccc(F)cc1)C1CCN(CCn2c(=O)nc3n(c2=O)CCCCC3)CC1 | – | 7.8 | 78% | – | 6.9 | 15% | – | –
O=C(c1ccc(F)cc1)C1(c2ccc(F)cc2)CCN(CCn2nc3n(c2=O)CCCC3)CC1 | – | 6 | 11% | – | < 6 | 6% | – | –
O=c1n(CCN2CCC(=C(c3ccc(F)cc3)c3ccc(F)cc3)CC2)nc2n1CCCO2 | – | – | 89% | – | 7.8 | 16% | – | –
O=c1nc2n(c(=O)n1CCN1CCC(=C(c3ccc(F)cc3)c3ccc(F)cc3)CC1)CCCC2 | 6.8 | 8.3 | 93% | 12% | – | – | – | –
O=c1n(CCN2CCC(=C(c3ccccc3)c3ccccc3)CC2)nc2n1CCCCC2 | – | 7 | 42% | – | < 6 | 3% | – | –
O=C(c1ccc(F)cc1)C1CCN(CCn2nc3n(c2=O)CCCCC3)CC1 | – | – | – | – | – | – | Non-competitive inhibition | Non-competitive antagonist
O=c1n(CCN2CCC(=C(c3ccccc3)c3ccc(F)cc3)CC2)nc2n1CCCCC2 | – | 7.3 | 84% | – | 6.4 | 7% | – | –
O=c1nc2n(c(=O)n1CCN1CCC(=C(c3ccc(F)cc3)c3ccc(F)cc3)CC1)CCC2 | 6.8 | 8.3 | 83% | – | – | 8% | – | –
O=C(c1ccc(F)cc1)C1CCN(CCCn2nc3n(c2=O)CCCC3)CC1 | – | 7.7 | – | – | 7.8 | – | – | –
O=C(c1ccc(F)cc1)C1CCN(CCCn2nc3n(c2=O)CCCCC3)CC1 | – | – | – | – | – | – | Non-competitive inhibition | Non-competitive antagonist
COc1ccc(C(=C2CCN(CCn3nc4n(c3=O)CCCC4)CC2)c2ccc(OC)cc2)cc1 | 7.2 | 6.8 | 41% | 4% | – | – | – | –

Reference: ChEMBL document CHEMBL1126018, “Syntheses and 5-HT2 antagonist activity of bicyclic 1,2,4-triazol-3(2H)-one and 1,3,5-triazine-2,4(3H)-dione derivatives” (J Med Chem, 1992)
